# In the library only some 2.2% were active in any assay of this set; here they are far more common.
# FLuc inhib CS = inhibits firefly luciferase, flagging false hits in luciferase inhibition screens; P08659; ATPLite firefly luciferase biochemical luminescence, 10 min; inhibition, % at 10 µM; actives 1.5% (n = 200,000);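 active = inhibition above about 50% when tested at 10 µM, limit read from the data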
# NF-kB neuron act = NF-kB expression increase, human neuronal cells; NF-kB reporter expression; stronger effect = higher value; fold change at 12.5 µM; actives 1.6% (n = 190,000); in the data active = fold change above about 3.3
# FLuc stim CS = firefly luciferase counter-screen for stimulation assays; activation factor at 10 µM; AID 1027; ATPlite luciferase biochemical, luminescence, 10 min; 0 = ATP-free wells, 1 = DMSO control; P08659; 200,000 tested, under 10 active;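 active = luciferase activation factor, scaled between plate controls, of at least 2 with compound at 10 µM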
#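 System: Luciferase/luciferin detection reagent, cell-free biochemical luciferase assay | Medium: PBS buffer for ATP | Dosing: Test compounds dosed from 2 mM stocks in 100% DMSO | Timing: 10 min at ambient temperature | Signal: Luminescence measurement of luciferase light output | Evaluation: Luciferase activation, seen as luminescence increase over controls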
# TRAIL sens C8 = sensitizes caspase-8 expressing cells to TRAIL | inhibition (viability loss, TRAIL sensitization), % at 10 µM | NB7+C8 cells + TRAIL, ATPlite viability luminescence | actives 1% (n = 360,000);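 active = compounds causing at least 50% loss of cell viability in the single-dose screen, relative to plate controls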
# APP 5'UTR act = APP 5'UTR luciferase reporter activation; SH-SY5Y APP 5'UTR luciferase reporter, luminescence; zero percent = DMSO vehicle wells; activation, % at 2 µM; actives 1% (n = 190,000); AID 1276;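 active = activation above a set limit, based on mean plus 3 SD of controls, cut at about 140% in these data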
# PPC-1+TRAIL kill = kills PPC-1 cancer cells in the presence of TRAIL | cell killing (% activity), % at 4 µM or 5 µM | AID 1443 | actives 0.41% (n = 220,000) | PPC-1 cells + TRAIL, ATPLite viability luminescence;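 active = cell killing above 50% in the first pass at 4 µM, then a duplicate retest at 5 µM averaging 50% or more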
# Hits are given with their value; – = inactive; · = no result shown.
SMILES,FLuc inhib CS,NF-kB neuron act,FLuc stim CS,TRAIL sens C8,APP 5'UTR act,PPC-1+TRAIL kill
Cc1ccc(C(=O)Nc2sc3c(c2C(=O)O)CCCC3)o1,·,·,·,–,·,·
O=C(Nc1ccc(F)cc1)c1nc(S(=O)(=O)Cc2ccccc2)ncc1Cl,·,·,·,92,·,·
Cc1ccc(S(=O)(=O)N2CCOC23CCN(C(=O)C(=O)NCCC(C)C)CC3)cc1,·,·,·,–,·,·
CC(=O)OCCN1c2ccccc2Sc2cnccc21,·,·,·,–,·,·
c1ccc2c(c1)-c1nc3ccccc3cc1C2N1CCCCC1 (stereo unspecified),·,·,·,–,·,·
CC[C@H](C)/C=C(C)/C=C/C1=CC2=CC(=O)[C@]3(C)OC(=O)[C@@H](C(C)=O)[C@@H]3C2=CO1,–,3.8,–,–,–,–
CCOc1ccccc1C(=O)NN1C(=O)C2CCCCC2C1=O (stereo unspecified),–,–,–,–,–,–
c1ccc2oc(-c3csc(N4CCOCC4)n3)cc2c1,86,5.8,–,53,138,–
COc1ccc2[nH]c3c(NCCC4=CCCCC4)ncnc3c2c1,–,–,–,54,–,·
Oc1ccccc1-c1cc(-c2ccco2)[nH]n1,–,3.9,–,–,–,–
CCCC(=O)Nc1nc(-c2ccc3c(c2)OCCO3)cs1,–,4.48,–,–,140.8,–
O=c1oc(-c2ccccc2)nc2sc3c(c12)CCCC3,–,6.14,–,–,–,–
COc1ccc(C(=O)Nc2nnc(SCC(=O)NC3CCCC3)s2)c(OC)c1,·,·,·,72.3,·,·
N#Cc1cc(N)ccc1-n1cccc1,·,·,·,–,·,–
Fc1ccccc1Cn1nnc(-c2ccc3c(c2)OCO3)n1,–,5.7,–,–,166.5,–
COc1ccccc1OCCSc1nnnn1-c1ccc(C)cc1,–,–,–,–,–,–
N#Cc1nc(NCC(F)F)nc(Nc2cc(F)cc(F)c2)n1,·,·,·,50.1,·,·
CCNC(=S)NNC(=O)c1cc(-c2ccccc2C)nc2ccccc12,–,–,–,–,–,–
Cc1ccc(C(=O)c2c(C)oc3c2C(=O)C(=O)c2ccccc2-3)cc1,–,–,–,97,–,–
O=C1c2ccccc2C(=O)C1c1ccc(Br)cc1,·,·,·,–,·,·
NC(=O)c1c(NC(=O)c2cc3ccccc3o2)sc2c1CCC2,65.8,–,–,49.6,–,–
S=C1Nc2ccccc2CS1,·,·,·,–,·,·
O=C(c1ccc(Cl)c(Cl)c1)N1CCN(c2ccccn2)CC1,·,·,·,–,·,·
O=C(Oc1ccc2ccccc2c1)c1ccco1,–,–,–,–,–,–
CCOc1ccc(C(=O)O/N=C(\N)c2ccccn2)cc1,·,·,·,92.6,·,·
SMILES,FLuc inhib CS,NF-kB neuron act,FLuc stim CS,TRAIL sens C8,APP 5'UTR act,PPC-1+TRAIL kill
CC(C)COCc1ccc(O)c2ncccc12,–,–,–,52,–,–
O=C(c1cccc(COc2ccc(Cl)cc2Cl)c1)N1CCN(c2ccccn2)CC1,–,–,–,–,172.8,–
C(=C\c1nnc(-c2cccs2)o1)/c1ccccc1,–,5,–,–,–,–
COc1ccc2nc(SCc3ccccc3C)nc(C)c2c1,–,–,–,–,–,–
CCOC(=O)N1CCN(Cc2ccc(O)c3ncccc23)CC1,–,4.8,–,·,–,–
Cc1ccc(NC(=O)c2cc(F)c(F)cc2Cl)nc1,–,–,–,–,–,–
O=C(c1ccncc1)N(Cc1cc2ccccc2[nH]c1=O)C1CCCCC1,–,–,–,76,–,–
Cc1nn(-c2cccc(Cl)c2)c(Cl)c1/C=N/NC(=O)c1cccnc1,–,–,–,–,–,–
Clc1ccc(-c2nc(-c3ccncc3)no2)c(Cl)c1,·,·,·,–,·,·
CCCn1nnnc1NC(=O)c1cc(Cl)ccc1Cl,–,–,–,–,–,–
CC1(C)C2CC[C@]3(C)C(CC=C4[C@@H]5C[C@@](C)(CO)[C@@H](O)C[C@]56C[C@@H](OC6=O)[C@]43C)[C@@]2(C)CC[C@@H]1O (stereo partly specified),·,·,·,–,·,·
COc1ccc(CCN=C(N)NS(=O)(=O)c2cccs2)cc1,–,–,–,–,–,–
CCc1nc(Nc2cccc(F)c2)c2oc3ccccc3c2n1,·,·,·,–,·,·
c1ccc2c(c1)oc1c(Nc3ccc(CN4CCOCC4)cc3)ncnc12,–,–,–,–,187,–

# Bioassay records (PubChem)
